Data from ChEMBL document CHEMBL1926538, “3,5-Disubstituted-thiazolidine-2,4-dione analogs as anticancer agents: design, synthesis and biological characterization” (Eur J Med Chem, 2012).
Calls of active or inactive are those of the source. The calls are words filed in the database; no cut-off is given here.

How the values were obtained:
[1] = Induction of apoptosis in human M12 cells assessed as late apoptotic cells at 20 uM after 24 hrs by annexinV-propidium iodide staining-based flow cytometric analysis (reference value: 4.7%); assay type: functional
U-937 [2] = experiment: Cell cycle arrest in human U937 cells assessed as sub-diploid apoptotic fraction at 15 uM after 24 hrs by propidium iodide staining-based flow cytometric analysis; assay type: functional
Outline: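 Cells cultured in RPMI 1640 with 10% FBS and treated 24 h at the indicated concentrations. Stained with propidium iodide for 4 h at 4 °C in the dark. Flow cytometry gave the percentage of cells in G₀/G₁, S, G₂/M and sub-G₁ phases.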

[3] = Growth inhibition of human NCI60 cells; assay type: functional
[4] = target: 5'-AMP-activated protein kinase catalytic subunit alpha-2 (Homo sapiens) (UniProt P54646); experiment: Inhibition of AMPK at 10 uM
Chain of 5'-AMP-activated protein kinase catalytic subunit alpha-2 (Homo sapiens) (P54646 whole entry, looked up): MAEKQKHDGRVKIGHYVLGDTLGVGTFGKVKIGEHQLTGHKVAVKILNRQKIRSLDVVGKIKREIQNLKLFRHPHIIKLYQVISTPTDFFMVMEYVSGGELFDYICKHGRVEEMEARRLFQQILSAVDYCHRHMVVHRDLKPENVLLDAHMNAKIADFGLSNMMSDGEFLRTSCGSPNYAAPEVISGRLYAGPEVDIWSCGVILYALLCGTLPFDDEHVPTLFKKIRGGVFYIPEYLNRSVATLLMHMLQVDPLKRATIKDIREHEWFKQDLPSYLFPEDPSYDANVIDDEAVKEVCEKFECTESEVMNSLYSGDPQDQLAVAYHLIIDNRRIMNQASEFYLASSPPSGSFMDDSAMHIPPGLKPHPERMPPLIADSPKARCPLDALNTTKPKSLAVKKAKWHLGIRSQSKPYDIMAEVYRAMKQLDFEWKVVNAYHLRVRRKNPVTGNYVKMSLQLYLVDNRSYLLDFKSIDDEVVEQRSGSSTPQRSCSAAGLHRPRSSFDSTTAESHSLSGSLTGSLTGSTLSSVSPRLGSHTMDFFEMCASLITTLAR

[5] = target: RAF proto-oncogene serine/threonine-protein kinase (Homo sapiens) (UniProt P04049); experiment: Inhibition of Raf-mediated ERK phosphorylation in human DU145 cells at 10 to 20 uM after 24 hrs by Western blot analysis; assay type: cell-based; conditions: DU-145
Chain of RAF proto-oncogene serine/threonine-protein kinase (Homo sapiens) (P04049 whole entry): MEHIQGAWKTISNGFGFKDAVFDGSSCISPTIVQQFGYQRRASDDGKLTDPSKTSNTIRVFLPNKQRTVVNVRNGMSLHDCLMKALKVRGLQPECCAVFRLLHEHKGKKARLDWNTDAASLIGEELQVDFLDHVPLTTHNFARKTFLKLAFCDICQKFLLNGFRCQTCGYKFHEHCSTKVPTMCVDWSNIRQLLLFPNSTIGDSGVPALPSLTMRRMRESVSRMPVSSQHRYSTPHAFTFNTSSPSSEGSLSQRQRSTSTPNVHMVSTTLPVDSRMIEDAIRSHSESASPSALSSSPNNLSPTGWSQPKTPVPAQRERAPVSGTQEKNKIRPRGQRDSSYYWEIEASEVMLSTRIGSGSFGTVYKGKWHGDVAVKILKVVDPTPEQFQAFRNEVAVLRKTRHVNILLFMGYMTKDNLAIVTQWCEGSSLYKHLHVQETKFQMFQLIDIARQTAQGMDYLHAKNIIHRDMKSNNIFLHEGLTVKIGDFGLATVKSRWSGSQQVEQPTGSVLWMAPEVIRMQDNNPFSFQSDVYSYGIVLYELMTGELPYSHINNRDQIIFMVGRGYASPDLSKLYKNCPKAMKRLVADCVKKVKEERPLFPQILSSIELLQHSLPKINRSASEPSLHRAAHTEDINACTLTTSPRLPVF
Outline: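 Cells in RPMI 1640 with 10% heat-inactivated FBS, 37 °C, 5% CO2; treated in growing medium (DU145 24 h; U937 1 h at 5 × 10⁵/mL). Lysed by sonication in SDS sample buffer with protease inhibitors plus 1 mM orthovanadate and pyrophosphate, boiled 5 min. Blots blocked in 5% milk, primary antibodies 1:1000 overnight at 4 °C, HRP secondary 1:2000, chemiluminescence; α-tubulin loading control.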

[6] = target: Casein kinase I isoform delta (Homo sapiens) (UniProt P48730); experiment: Inhibition of Ckld at 10 uM
Chain of Casein kinase I isoform delta (Homo sapiens) (P48730 whole entry, looked up, canonical isoform): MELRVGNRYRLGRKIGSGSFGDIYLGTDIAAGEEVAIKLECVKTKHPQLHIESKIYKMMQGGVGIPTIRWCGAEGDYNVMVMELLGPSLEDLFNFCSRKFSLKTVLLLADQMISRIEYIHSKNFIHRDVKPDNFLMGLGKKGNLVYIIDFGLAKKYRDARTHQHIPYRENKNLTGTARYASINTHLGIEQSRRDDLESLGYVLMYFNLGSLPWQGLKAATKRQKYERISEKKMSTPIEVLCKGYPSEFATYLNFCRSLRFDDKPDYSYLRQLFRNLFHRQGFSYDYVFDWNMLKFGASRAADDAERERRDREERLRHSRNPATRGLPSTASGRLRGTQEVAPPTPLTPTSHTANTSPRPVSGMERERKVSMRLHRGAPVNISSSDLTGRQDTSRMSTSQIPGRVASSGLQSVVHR

U-937 [7] = experiment: Induction of apoptosis in human U937 cells assessed as late apoptotic cells at 10 uM after 6 hrs by annexinV-propidium iodide staining-based flow cytometric analysis (reference value: 13.8%); assay type: functional
[8] = target: Interleukin-1 receptor-associated kinase 4 (Homo sapiens) (UniProt Q9NWZ3); experiment: Inhibition of IRAK4 at 10 uM
Chain of Interleukin-1 receptor-associated kinase 4 (Homo sapiens) (Q9NWZ3 whole entry): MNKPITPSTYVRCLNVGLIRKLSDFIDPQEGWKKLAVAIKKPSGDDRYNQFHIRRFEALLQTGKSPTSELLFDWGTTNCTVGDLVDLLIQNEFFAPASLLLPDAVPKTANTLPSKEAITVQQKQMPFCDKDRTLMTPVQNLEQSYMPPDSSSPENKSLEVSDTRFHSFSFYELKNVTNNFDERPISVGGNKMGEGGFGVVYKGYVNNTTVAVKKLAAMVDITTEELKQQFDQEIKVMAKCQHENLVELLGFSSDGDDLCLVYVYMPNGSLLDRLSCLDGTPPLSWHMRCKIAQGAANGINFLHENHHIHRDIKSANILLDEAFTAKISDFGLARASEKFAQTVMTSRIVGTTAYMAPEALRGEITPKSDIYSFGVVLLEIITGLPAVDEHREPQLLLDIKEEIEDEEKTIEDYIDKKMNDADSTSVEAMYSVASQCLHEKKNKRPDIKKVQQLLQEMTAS

[9] = Induction of apoptosis in human M12 cells assessed as necrotic cells at 20 uM after 24 hrs by annexinV-propidium iodide staining-based flow cytometric analysis (reference value: 1.7%); assay type: functional
[10] = target: Tyrosine-protein kinase Lyn (Homo sapiens) (UniProt P07948); experiment: Inhibition of LYN at 10 uM
Chain of Tyrosine-protein kinase Lyn (Homo sapiens) (P07948 2-512 limits assumed): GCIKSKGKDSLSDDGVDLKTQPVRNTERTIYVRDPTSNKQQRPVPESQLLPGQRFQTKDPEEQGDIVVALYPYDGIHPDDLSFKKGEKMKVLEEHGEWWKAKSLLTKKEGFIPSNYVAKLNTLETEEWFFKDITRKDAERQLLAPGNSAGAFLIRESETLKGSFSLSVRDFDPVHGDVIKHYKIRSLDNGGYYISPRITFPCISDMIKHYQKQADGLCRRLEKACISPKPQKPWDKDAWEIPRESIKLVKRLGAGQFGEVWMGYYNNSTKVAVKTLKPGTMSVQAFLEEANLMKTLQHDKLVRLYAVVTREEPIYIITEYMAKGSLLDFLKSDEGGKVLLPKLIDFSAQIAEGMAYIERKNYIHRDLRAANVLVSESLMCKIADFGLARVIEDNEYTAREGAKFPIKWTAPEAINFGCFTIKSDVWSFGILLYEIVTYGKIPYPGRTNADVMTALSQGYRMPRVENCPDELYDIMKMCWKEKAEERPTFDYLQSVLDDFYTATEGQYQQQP

inhibition [4]: 76% | inhibition [5]: Active | inhibition [6]: -5% | inhibition [8]: -1% | inhibition [10]: 0%
SMILES: NCCN1C(=O)S/C(=C\CCC2CCCCC2)C1=O
Activity [1]: 60.5% | Activity (U-937 [2]): 64.3% | GI50 [3]: 1400 nM | Activity (U-937 [7]): 40.2% | Activity [9]: 5.2%
